From ChEMBL document CHEMBL4513216, “Probing the Open Global Health Chemical Diversity Library for Multistage-Active Starting Points for Next-Generation Antimalarials” (ACS Infect Dis, 2020)

Experiment: Toxicity liver stage against HepG2, at 10uM
Format: cell-based
Design: test concentration 10 uM, cell line HepG2-A16-CD81EGFP
Settings: human, HepG2-A16-CD81EGFP cells; read-out: INHIBITION
Summary of the method: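 Uninfected HepG2-A16-CD81EGFP cells, 3 × 10^3 per well, 1536-well, plated on prespotted compound at 10 μM final, parasite-free screening media added to match infected plates; puromycin 10 μM positive, DMSO 0.5% negative; run in parallel with 48 h PbLuc assay at 37 °C, 5% CO2; viability by CellTiter-Glo luminescence, normalized to controls.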

Structure (SMILES) | cytotoxicity at 10 µM [%]
Cc1ccc(S(=O)(=O)n2ccn(C(=O)COc3ccccc3)c2=O)cc1 | 5.34
CN(C)C(=O)CN1C[C@H]2CCN(C(=O)c3ccccc3)CC[C@H]2S1(=O)=O | 9.1
CC(=O)NCC(=O)NC1CCc2c(ccc(=O)n2CC2CC2)C1 (configuration not stated) | 7.89
O=C(c1cocn1)N1CCC2(CC1)CC(OCC1CC1)CO2 (configuration not stated) | 10
O=C(NCc1ccccn1)[C@@H]1COC[C@H]2CNC[C@H]21 | 11.2
Cc1cccc(CNC(=O)c2cccnc2N)c1 | 11
CCCn1c(N2CCCC2)nc2c(C)nn(C)c2c1=O | 2.33
CNC(=O)c1nn(C)cc1NC(=O)C(C)n1ncc(Cl)c1C (configuration not stated) | 8.77
COc1cc(CN2CCC3(CC(Nc4ccncn4)C3)C2)cc(OC)c1 (configuration not stated) | -9.27
Cc1cccc(C2CCCN(C(=O)c3ccncc3)C2)n1 (configuration not stated) | 2.97
COCC(=O)N1CCCC1c1csc(Nc2cnccn2)n1 (configuration not stated) | -8.11
Cc1cnc(CC2COCCN(Cc3nccn3C)C2)cn1 (configuration not stated) | -2.25
O=C(C1CCCCC1)N1CCC(c2n[nH]c3nccnc23)CC1 | 4.05
Cc1noc(C)c1C(=O)N1CCC2(CC(N(C)c3ccncn3)C2)C1 (configuration not stated) | -5.94
Cc1ncncc1C(=O)N1CCCC(Cc2nccs2)C1 (configuration not stated) | -9.13
c1cncc(C2=NOC3(CCN(Cc4c[nH]c5ccccc45)CC3)C2)c1 | 9.49
COc1ccccc1-c1cc(C(=O)N2CCCC2)c2cnn(C)c2n1 | 9.4
CN(CC1CCOC1)c1ccc(Br)cn1 (configuration not stated) | 8.35
CC(C)C(C)NC(=O)Nc1cccn(C)c1=O (configuration not stated) | -7.48
Cc1nccn1-c1ccc(CNS(=O)(=O)N2CCCCC2C)cn1 (configuration not stated) | -11
CC(C)(C)CN(CCO)C(=O)Nc1cccc(N2CCNC2=O)c1 | -17.2

Structure (SMILES) | cytotoxicity at 10 µM [%]
COC(=O)CN(C(=O)c1ccoc1)c1cccc(F)c1 | 5.42
Cc1cc(C(=O)NC2CCN(c3ncccc3C#N)CC2)on1 | 0.0456
CS(=O)(=O)NC(=O)c1cnc2c(cnn2C2CCCC2)c1 | 8.18
O=C(CN1CCN(c2ccccc2F)CC1)Nc1ccc(Cl)cn1 | 4.04
Cn1ccnc1COc1ccc(NC(=O)CCC2CCCO2)cc1 (configuration not stated) | 4.34
Cc1nc(CCNC(=O)C2CC(=O)N(C(C)C)C2)cs1 (configuration not stated) | 14.9
CCc1cc(CNCc2ccccc2N(C)C2CCN(C)CC2)on1 | -11.7
CCC1CN(C(=O)c2cnc(-c3cnn(C)c3)s2)CCO1 (configuration not stated) | 8.79
O=C(Cc1ccc(S(=O)(=O)C(F)F)cc1)N1CCC1 | -17
CS(=O)(=O)N1CCO[C@@H]2CN(C(=O)C3CCOC3)CC[C@@H]2C1 (some centres not stated) | -108
O=C1NCCO[C@H]2CN(C(=O)c3cccs3)CC[C@@H]12 | -107
CC(C)(CO)Nc1cc(-c2ccncc2)ncn1 | -0.89
CCN(C)C[C@@H]1CN(C(=O)c2cc(-c3ccc(F)cc3)n[nH]2)C[C@@H]1CO | -26.4
Cc1ccccc1CN1CCC(CNc2ncnc3c2CCNCC3)C1 (configuration not stated) | -7.13
CNC(=O)[C@@H]1C[C@@H](n2cc(-c3ccc(Cl)cc3)nn2)CN1 | -3.95
Clc1ccccc1C1(c2ccnc(C3CC3)n2)CCNCC1 | 7.89
COc1ccc(OCc2cc(C(=O)N3C[C@@H](C)O[C@@H](C)C3)n[nH]2)c(Cl)c1 | -4.28
O=C(CN1CCCCC1=O)N1CCC2(CC1)[C@H](O)C[C@@H]2O | -1.74
COCCN1CCC(c2nc3c([nH]2)CCCNC3=O)CC1 | 0.583
CN(Cc1cccnc1)C[C@H]1CC[C@@H](Cc2ccc3c(cnn3C)c2)O1 | 5.15
COCCn1ccnc1CN(Cc1ccccn1)CC(C)C | 4.96

Structure (SMILES) | cytotoxicity at 10 µM [%]
Cc1cccc(C)c1OC1CN(Cc2cnn(C)c2)C1 | 7.97
CN1CCCN(C[C@H]2C[C@H](CO)CN(Cc3cccnc3N)C2)CC1 | -10.7
Cc1ccc(CN2CCN(Cc3ccc(N(C)C)nc3)CC2=O)cc1C | -2.43
Cc1cccnc1CN(C)CC1(O)CCCN(CC2CCCCC2)C1=O (configuration not stated) | -4.09
CC(C)c1cc(COCCC(=O)O)no1 | -6.5
CCC1CCCCN1Cc1ncc(C(C)(C)C)o1 (configuration not stated) | -3.48
Cc1nnc2n1CCN(C(=O)c1cc(C)n(-c3ccccc3)c1C)C2 | -4.94
Cc1ccc(C(=O)N2CCCCC2CNC(N)=O)cc1F (configuration not stated) | -6.56
COCCCN(C)C1CCCN(Cc2noc(C3CC3)n2)C1 (configuration not stated) | -15.4
CCN1CCN(C(=O)c2ccc(=O)n(C)c2)c2ccccc21 | -1.64
CN(CC1COc2ccccc2O1)C(=O)CCn1cncn1 (configuration not stated) | -7.36
CCOc1ccccc1OC1CCN(C(=O)c2cnns2)CC1 | -3.14
COc1ccc(COCC(O)CN2CCC(c3ccn[nH]3)CC2)cc1 (configuration not stated) | -0.975
CCOc1ncccc1NC(=O)NCC(O)c1ccc(OC)cc1 (configuration not stated) | -16.6
CN(Cc1ccc2c(c1)OCO2)C(=O)Cn1cccnc1=O | -3.96
NC(=O)C1CCN(C(=O)NCc2ccccc2-n2cccn2)CC1 | -11.1
Cc1nnc2n1CCN(CCOc1cccc(C#N)c1)C2 | -7.88
Cc1cccc(C(=O)N2CCC(c3n[nH]c(C4CC4)n3)CC2)c1 | -15.3
CCn1cnnc1CNC(=O)c1ccc(Cl)cc1I | -6.31
CCOc1cc(/C=C/c2ncc(C(=O)O)s2)cc(Br)c1OC | 7.59
CCOc1cccc(C(=O)N2CCN(c3nccc(OC)n3)CC2)c1 | 5.41

Structure (SMILES) | cytotoxicity at 10 µM [%]
Cc1nn(C)c(C)c1CC(=O)N1CCCC(n2ccnc2)C1 (configuration not stated) | -11.5
COc1cccc(CCNC(=O)CN2CCN(C)CC2C)c1 (configuration not stated) | -16.7
CCc1ccc(O)c(C(=O)NC2CCN(S(=O)(=O)CC)CC2)c1 | 7.37
CCn1nc2c(cc1=O)CN(Cc1nc(-c3ccccn3)no1)CC2 | -5.13
Cc1cc(C)n(CC(=O)N2CCC(NS(=O)(=O)c3ccccc3)CC2)n1 | 4.59
Cn1cnnc1C1CCN(C(=O)CCCOc2ccccc2F)CC1 | -6.26
COCc1cccc(CNCc2c(C)nn(C)c2N(C)C)c1 | 1.08
Cc1ccc(C(=O)CN(C2=NCCCCC2)c2ccccc2)cc1 | 17.7
CCn1ncc2c1C(COC)N(C(=O)c1ccsc1)CC2 (configuration not stated) | -101
COc1ccc(CN2CCC3(CC2)CCN(c2cnn(C)c2)C3=O)cc1 | -85.6
c1cc(COC[C@]23COC[C@H]2CN(Cc2ccncc2)C3)ccn1 | -63.5
O=S(=O)(C1CC1)N1C[C@H]2CCC[C@@]2(COCc2ccccn2)C1 | 10.6
O=C(Cc1cccs1)N1C[C@@H]2COC[C@]2(COCc2cccnc2)C1 | -2.8
O=C(c1ccc(F)cc1)N1C[C@@H]2CCN(c3cccnc3)C[C@@H]2C1 | -78.4
O=C1N(c2cccnc2)CCC12CCCN(Cc1ccco1)C2 (configuration not stated) | -5.79
Fc1ccc(CN2C[C@@H](OCc3ccccn3)[C@H]3COC[C@H]32)cc1 | -98.9
Cc1cccc(COC2COC3(CCN(S(C)(=O)=O)CC3)C2)n1 (configuration not stated) | 8.98
Cn1nc(Cn2cccn2)c2c1CN(C1CCOCC1)C2 | 10.1
O=C(N1CCOCC1)N1C2CCC(O)(CC2)C1CN1CCOCC1 (configuration not stated) | -1.94
